Measured values reported in ChEMBL document CHEMBL3526013, “Cannabinoid type 1 receptor antagonists modulate transport activity of multidrug resistance-associated proteins MRP1, MRP2, MRP3, and MRP4” (Drug Metab Dispos, 2011).
pKi: −log10 of the molar value.

How the values were obtained:
[1] = target: T1, Multidrug resistance-associated protein 1 (Homo sapiens, UniProt P33527); assay: Inhibition of MRP1-mediated E2-17betaG transport in human MRP1 expressing HEK293 cells at 7 uM during 5 mins; format: ADME, cell-based; details: hek293, 5 min
How it was run: (§1)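 Inside-out membrane vesicles from HEK293 cells transduced with MRP baculovirus (5 mM butyrate at 24 h, harvested day 3). Reaction: 7.5 µg vesicles in TS buffer pH 7.4 with 4 mM ATP, 10 mM MgCl2 and [3H]E2-17βG, 37°C for 5 min. E2-17βG was 0.16 µM (MRP1), 20 µM (MRP2) or 0.12 µM (MRP4). Uptake was read by rapid filtration and scintillation counting. ATP-dependent uptake was taken as ATP minus AMP values, with drug-free uptake set at 100%. Nominal 10 or 100 µM antagonist; actual concentration measured by LC-MS/MS. Three independent experiments.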

[2] = target: T2, ATP-binding cassette sub-family C member 4 (Homo sapiens, UniProt O15439); assay: Inhibition of MRP4-mediated E2-17betaG transport in human MRP4 expressing HEK293 cells at 7 uM during 5 mins; format: ADME, cell-based; details: hek293, 5 min; how it was run: as §1
T2 sequence (O15439 whole entry): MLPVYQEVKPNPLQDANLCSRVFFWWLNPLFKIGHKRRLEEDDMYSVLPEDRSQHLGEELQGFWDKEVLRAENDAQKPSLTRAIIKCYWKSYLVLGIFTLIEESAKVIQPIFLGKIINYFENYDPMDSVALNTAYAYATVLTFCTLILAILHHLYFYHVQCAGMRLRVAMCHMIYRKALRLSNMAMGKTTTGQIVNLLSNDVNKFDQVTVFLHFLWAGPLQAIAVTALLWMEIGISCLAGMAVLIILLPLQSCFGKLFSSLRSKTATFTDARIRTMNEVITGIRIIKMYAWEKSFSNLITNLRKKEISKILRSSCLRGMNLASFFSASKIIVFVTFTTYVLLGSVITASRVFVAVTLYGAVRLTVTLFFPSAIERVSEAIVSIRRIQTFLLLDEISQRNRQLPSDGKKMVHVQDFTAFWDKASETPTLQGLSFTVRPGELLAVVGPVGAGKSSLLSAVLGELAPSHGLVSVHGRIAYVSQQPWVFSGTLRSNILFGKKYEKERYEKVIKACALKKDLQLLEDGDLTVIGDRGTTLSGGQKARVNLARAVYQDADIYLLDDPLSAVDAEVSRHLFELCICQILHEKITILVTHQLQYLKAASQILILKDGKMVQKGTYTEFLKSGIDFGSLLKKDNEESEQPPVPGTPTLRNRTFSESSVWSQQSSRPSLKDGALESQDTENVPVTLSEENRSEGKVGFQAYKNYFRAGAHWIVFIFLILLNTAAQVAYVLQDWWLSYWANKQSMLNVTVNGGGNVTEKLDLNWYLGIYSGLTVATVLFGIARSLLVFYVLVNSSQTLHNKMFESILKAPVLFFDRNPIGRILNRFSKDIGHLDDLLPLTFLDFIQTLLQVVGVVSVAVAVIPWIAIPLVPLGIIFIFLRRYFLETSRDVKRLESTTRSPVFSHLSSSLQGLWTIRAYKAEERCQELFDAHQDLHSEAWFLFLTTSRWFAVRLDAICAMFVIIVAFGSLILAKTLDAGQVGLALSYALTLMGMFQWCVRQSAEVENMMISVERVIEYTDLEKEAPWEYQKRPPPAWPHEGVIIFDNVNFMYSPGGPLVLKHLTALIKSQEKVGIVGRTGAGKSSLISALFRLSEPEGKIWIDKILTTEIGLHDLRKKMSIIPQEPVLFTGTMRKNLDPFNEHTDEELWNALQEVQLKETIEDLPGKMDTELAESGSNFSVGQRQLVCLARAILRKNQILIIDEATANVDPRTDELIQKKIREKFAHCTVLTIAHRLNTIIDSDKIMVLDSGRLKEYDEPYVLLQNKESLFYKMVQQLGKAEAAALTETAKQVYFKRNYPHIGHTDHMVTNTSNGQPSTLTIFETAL

[3] = target: T3, ATP-binding cassette sub-family C member 2 (Homo sapiens, UniProt Q92887); assay: Induction of MRP2-mediated E2-17betaG transport in human MRP2 expressing HEK293 cells at 7 uM during 5 mins; format: ADME, cell-based; details: hek293, 5 min; how it was run: as §1
[4] = Retention time of the compound by LC-MS/MS method; format: physicochemical
How it was run: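 Reaction mix without radiolabel, AMP condition, with 7.5 μg eYFP vesicles. Supernatant after 16,000–20,000g spin diluted in 50% acetonitrile/0.1% TFA. Gradient of 0.1% TFA water/acetonitrile, 50→90% B over 5 min. Electrospray triple quadrupole. Duplicates, at least three experiments.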

[5] = target: T2, ATP-binding cassette sub-family C member 4; assay: Inhibition of MRP4-mediated E2-17betaG transport in human MRP4 expressing HEK293 cells at 33 uM during 5 mins; format: ADME, cell-based; details: hek293, 5 min; how it was run: as §1
Rattus norvegicus = assay: Attenuation of CP55940-induced hypotension in iv dosed rat; format: functional
How it was run: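 Male normotensive anaesthetized Wistar rats; antagonist given i.v. at several doses (n=2 per dose) 10 min before CP55,940 0.1 mg/kg i.v. Hypotension develops within 1 min; lowest blood pressure taken as the hypotensive effect. ED50 is the dose inhibiting the CP55,940 hypotensive effect by 50%, calculated from the linear part of the percentage dose-response curve.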

[6] = target: T3, ATP-binding cassette sub-family C member 2; assay: Induction of MRP2-mediated E2-17betaG transport in human MRP2 expressing HEK293 cells at 33 uM during 5 mins; format: ADME, cell-based; details: hek293, 5 min; how it was run: as §1
[7] = target: T1, Multidrug resistance-associated protein 1; assay: Inhibition of MRP1-mediated E2-17betaG transport in human MRP1 expressing HEK293 cells at 33 uM during 5 min; format: ADME, cell-based; details: hek293, 5 min; how it was run: as §1
[8] = target: T3, ATP-binding cassette sub-family C member 2; assay: Induction of MRP2-mediated E2-17betaG transport in human MRP2 expressing HEK293 cells at 1 to 3 uM during 5 mins; format: ADME, cell-based; details: hek293, 5 min
How it was run: (§2)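 Inside-out membrane vesicles from HEK293 cells transduced with MRP2 baculovirus (sodium butyrate 5 mM added at 24 h, harvested day 3). 7.5 μg vesicles in TS buffer (pH 7.4) with 4 mM ATP, 10 mM MgCl2, 20 μM [3H]E2-17βG, 5 min at 37°C. Rapid filtration and scintillation counting; AMP values subtracted. Nominal 10 and 100 μM antagonist, actual levels measured by LC-MS/MS. Untreated set at 100%. Three independent experiments.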

[9] = target: T1, Multidrug resistance-associated protein 1; assay: Inhibition of MRP1-mediated E2-17betaG transport in human MRP1 expressing HEK293 cells at 1 to 3 uM during 5 mins; format: ADME, cell-based; details: hek293, 5 min
How it was run: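 Inside-out membrane vesicles from MRP1-baculovirus-transduced HEK293 cells. 7.5 μg vesicles in TS buffer, 4 mM ATP, 10 mM MgCl2, 0.16 μM [3H]E2-17βG, 5 min at 37°C. Stopped on ice, then rapid filtration and scintillation counting. ATP minus AMP uptake taken as net. Nominal 10 or 100 μM antagonist, actual levels by LC-MS/MS. Expressed as % of untreated. Three independent experiments.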

[10] = target: T3, ATP-binding cassette sub-family C member 2; assay: Induction of MRP2-mediated E2-17betaG transport in human MRP2 expressing HEK293 cells at 0.7 to 1.3 uM during 5 mins; format: ADME, cell-based; details: hek293, 5 min; how it was run: as §2
[11] = target: T2, ATP-binding cassette sub-family C member 4; assay: Inhibition of MRP4-mediated E2-17betaG transport in human MRP4 expressing HEK293 cells at 1 to 3 uM during 5 mins; format: ADME, cell-based; details: hek293, 5 min
How it was run: (§3)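 MRP4-expressing HEK293 inside-out vesicles (baculovirus transduction). 7.5 μg protein with 4 mM ATP, 10 mM MgCl2 in TS buffer and 0.12 μM [3H]E2-17βG, 5 min at 37°C. Filter-bound radioactivity counted; AMP control subtracted for ATP-dependent uptake. Nominal 10/100 μM antagonist, actual concentrations by LC-MS/MS. Percent of untreated, three independent experiments.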

[12] = Cmax in male human subjects; format: ADME, organism-based; details: in vivo
MRP4 (ABCC4) = target: T4, MRP4 (ABCC4) (Homo sapiens, UniProt O15439); assay: Inhibition of MRP4-mediated E2-17betaG transport in human MRP4 expressing HEK293 cells at 4 uM during 5 mins; format: ADME, cell-based; details: probe E2-17betaG; how it was run: as §3
T4 sequence (O15439 whole entry): T2 sequence (O15439 whole entry)

[13] = target: T3, ATP-binding cassette sub-family C member 2; assay: Induction of MRP2-mediated E2-17betaG transport in human MRP2 expressing HEK293 cells at 4 uM during 5 mins; format: ADME, cell-based; details: hek293, 5 min; how it was run: as §2
[14] = target: T2, ATP-binding cassette sub-family C member 4; assay: Noncompetitive inhibition of MRP4-mediated E2-17betaG transport in human MRP4 expressing HEK293 cells by Dixon plot; format: ADME, cell-based
[15] = target: ATP-binding cassette sub-family C member 3 (Homo sapiens, UniProt O15438); assay: Inhibition of MRP3-mediated E2-17betaG transport in human MRP3 expressing HEK293 cells in presence of 15 uM E2-17betaG; format: ADME, cell-based
How it was run: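 Vesicles from MRP3-transduced HEK293 cells. 7.5 μg in TS buffer with 4 mM ATP and 10 mM MgCl2, substrate [3H]E2-17βG at 15 μM, with antagonists at high concentrations. Incubated at 37°C, filtered and counted. ATP-dependent uptake calculated by AMP subtraction.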

[16] = target: T2, ATP-binding cassette sub-family C member 4; assay: Inhibition of MRP4-mediated E2-17betaG transport in human MRP4 expressing HEK293 cells in presence of 0.1 to 1 uM E2-17betaG

T1 sequence (P33527 whole entry): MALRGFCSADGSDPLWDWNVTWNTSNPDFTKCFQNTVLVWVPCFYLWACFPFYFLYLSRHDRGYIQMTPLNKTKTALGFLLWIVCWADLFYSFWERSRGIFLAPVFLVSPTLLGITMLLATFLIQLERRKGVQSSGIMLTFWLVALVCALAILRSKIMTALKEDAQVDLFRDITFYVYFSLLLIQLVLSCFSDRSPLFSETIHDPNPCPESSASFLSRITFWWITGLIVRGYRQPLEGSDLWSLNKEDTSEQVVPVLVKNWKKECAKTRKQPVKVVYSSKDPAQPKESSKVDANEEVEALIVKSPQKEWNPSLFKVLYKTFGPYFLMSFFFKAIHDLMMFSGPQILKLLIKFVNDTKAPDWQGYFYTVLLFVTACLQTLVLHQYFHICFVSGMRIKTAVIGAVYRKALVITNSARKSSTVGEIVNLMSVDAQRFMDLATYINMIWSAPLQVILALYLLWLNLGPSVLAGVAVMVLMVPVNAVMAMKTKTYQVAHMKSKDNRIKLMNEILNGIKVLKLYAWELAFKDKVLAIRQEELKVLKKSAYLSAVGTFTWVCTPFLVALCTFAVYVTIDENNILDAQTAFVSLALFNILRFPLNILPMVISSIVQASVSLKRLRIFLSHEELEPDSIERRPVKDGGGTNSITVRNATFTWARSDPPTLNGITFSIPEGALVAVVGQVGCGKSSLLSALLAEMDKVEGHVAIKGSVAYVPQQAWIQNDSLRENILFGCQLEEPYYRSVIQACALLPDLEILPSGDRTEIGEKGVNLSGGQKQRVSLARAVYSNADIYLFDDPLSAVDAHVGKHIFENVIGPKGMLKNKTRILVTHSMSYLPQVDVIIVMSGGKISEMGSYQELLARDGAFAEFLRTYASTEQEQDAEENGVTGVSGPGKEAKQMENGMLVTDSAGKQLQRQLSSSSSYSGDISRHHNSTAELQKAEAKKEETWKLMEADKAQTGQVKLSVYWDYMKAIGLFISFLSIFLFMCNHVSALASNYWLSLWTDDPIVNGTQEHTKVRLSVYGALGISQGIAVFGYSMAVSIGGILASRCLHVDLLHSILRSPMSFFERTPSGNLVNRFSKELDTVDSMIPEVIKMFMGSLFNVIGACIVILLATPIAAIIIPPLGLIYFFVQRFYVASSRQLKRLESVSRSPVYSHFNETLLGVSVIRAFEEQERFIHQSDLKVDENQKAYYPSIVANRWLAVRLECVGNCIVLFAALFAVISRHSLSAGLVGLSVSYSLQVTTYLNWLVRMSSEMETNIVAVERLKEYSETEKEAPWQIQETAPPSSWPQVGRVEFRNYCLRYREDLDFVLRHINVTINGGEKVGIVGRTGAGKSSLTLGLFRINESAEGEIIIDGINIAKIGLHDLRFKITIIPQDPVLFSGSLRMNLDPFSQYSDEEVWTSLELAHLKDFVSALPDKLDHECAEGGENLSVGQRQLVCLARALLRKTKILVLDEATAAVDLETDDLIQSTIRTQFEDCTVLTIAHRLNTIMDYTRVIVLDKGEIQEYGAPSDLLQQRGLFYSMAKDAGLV
T3 sequence (Q92887 whole entry): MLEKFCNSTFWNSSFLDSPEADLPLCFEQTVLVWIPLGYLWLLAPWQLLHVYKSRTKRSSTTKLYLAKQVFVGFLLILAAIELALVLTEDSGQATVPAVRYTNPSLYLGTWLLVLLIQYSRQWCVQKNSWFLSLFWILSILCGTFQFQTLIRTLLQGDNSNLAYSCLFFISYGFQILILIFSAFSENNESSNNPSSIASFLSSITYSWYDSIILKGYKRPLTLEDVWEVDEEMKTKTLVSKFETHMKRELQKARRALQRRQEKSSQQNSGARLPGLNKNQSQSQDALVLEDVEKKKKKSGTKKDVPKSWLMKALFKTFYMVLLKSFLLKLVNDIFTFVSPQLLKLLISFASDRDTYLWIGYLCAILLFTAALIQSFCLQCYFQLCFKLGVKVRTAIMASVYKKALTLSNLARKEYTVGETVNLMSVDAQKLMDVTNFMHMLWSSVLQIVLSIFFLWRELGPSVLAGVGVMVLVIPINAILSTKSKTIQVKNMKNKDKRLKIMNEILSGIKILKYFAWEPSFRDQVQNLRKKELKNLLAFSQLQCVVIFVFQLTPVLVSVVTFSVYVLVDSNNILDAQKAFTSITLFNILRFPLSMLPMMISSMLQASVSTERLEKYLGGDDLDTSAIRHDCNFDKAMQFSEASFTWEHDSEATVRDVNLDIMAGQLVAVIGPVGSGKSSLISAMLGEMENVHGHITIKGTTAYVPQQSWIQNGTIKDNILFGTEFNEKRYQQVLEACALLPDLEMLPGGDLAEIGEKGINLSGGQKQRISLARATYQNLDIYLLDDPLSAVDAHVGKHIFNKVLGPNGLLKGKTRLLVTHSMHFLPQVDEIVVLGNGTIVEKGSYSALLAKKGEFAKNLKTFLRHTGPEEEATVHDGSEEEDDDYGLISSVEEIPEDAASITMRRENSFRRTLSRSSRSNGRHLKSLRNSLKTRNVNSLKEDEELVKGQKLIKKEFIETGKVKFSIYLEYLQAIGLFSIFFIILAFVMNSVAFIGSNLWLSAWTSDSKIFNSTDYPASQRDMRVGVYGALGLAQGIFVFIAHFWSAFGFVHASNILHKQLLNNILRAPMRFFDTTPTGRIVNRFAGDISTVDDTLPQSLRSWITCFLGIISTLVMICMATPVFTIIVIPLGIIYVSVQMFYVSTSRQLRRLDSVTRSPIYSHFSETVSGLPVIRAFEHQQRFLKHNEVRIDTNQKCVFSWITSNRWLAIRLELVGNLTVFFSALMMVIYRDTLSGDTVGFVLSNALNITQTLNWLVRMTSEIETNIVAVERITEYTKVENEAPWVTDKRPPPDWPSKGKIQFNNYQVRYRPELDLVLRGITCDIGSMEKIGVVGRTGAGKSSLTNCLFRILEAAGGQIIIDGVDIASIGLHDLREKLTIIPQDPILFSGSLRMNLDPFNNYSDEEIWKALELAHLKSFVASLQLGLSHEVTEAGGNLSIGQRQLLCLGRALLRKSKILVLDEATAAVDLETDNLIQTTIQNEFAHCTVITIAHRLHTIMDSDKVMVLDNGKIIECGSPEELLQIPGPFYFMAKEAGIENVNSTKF
Chain of ATP-binding cassette sub-family C member 3 (O15438 whole entry): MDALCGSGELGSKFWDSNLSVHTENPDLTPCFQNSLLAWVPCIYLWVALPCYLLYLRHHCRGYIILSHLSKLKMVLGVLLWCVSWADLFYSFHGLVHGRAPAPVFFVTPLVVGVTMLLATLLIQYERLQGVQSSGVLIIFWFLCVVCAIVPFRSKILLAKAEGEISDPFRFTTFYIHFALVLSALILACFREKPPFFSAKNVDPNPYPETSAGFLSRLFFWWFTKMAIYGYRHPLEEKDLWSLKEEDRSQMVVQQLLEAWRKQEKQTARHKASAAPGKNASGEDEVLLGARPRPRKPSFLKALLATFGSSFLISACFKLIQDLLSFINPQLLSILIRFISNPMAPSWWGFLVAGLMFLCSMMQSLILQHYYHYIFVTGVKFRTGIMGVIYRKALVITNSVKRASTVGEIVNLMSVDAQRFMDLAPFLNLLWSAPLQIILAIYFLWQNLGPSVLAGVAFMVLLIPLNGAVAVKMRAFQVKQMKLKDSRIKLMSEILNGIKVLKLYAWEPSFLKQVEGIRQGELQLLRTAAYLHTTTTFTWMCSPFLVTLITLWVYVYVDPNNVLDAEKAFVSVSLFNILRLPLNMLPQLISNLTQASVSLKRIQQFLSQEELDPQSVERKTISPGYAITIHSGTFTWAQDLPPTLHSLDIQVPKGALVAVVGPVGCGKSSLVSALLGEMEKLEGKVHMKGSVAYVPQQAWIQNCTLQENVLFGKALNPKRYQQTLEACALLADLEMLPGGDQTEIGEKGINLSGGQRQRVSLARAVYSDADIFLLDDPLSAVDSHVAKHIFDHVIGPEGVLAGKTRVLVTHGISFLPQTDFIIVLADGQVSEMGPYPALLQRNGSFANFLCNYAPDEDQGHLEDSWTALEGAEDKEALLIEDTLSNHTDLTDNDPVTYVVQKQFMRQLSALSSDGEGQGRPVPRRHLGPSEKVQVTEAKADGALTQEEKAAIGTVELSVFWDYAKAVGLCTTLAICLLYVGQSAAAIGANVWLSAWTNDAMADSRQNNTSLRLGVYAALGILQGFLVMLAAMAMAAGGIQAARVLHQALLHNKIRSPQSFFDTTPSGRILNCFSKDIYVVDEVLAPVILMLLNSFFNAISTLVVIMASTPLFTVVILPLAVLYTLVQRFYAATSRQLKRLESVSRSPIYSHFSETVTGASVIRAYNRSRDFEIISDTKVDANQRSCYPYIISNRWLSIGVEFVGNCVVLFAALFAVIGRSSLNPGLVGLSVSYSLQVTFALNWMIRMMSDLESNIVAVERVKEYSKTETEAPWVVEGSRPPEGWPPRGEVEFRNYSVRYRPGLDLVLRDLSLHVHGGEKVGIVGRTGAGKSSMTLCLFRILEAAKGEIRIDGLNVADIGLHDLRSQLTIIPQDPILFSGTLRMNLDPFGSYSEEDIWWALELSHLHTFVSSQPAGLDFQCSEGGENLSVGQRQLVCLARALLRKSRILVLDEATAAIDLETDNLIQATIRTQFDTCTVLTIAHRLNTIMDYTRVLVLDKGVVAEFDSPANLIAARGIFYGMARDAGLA

C/N=C(\NS(=O)(=O)N(C)C(C)C)N1CC(c2ccccc2)C(c2ccc(Cl)cc2)=N1 (stereo not given)
inhibition (INH) [1]: Active
inhibition (INH) [2]: Active
Activity [3]: 543%
Retention_time [4]: 4.2 min

C/N=C(\NS(=O)(=O)N(C)C)N1CC(c2ccccc2)C(c2ccc(Cl)cc2)=N1 (stereo not given)
inhibition (INH) [5]: Active
ED50 (Rattus norvegicus): > 0.3 mg/kg
Activity [6]: 543%
inhibition (INH) [7]: Active
Retention_time [4]: 3.2 min

C/N=C(\NS(=O)(=O)N1CCSCC1)N1CC(c2ccccc2)C(c2ccc(Cl)cc2)=N1 (stereo not given)
Activity [8]: 349%
inhibition (INH) [9]: Not Active
Activity [10]: 256%
inhibition (INH) [11]: Not Active
Retention_time [4]: 4 min

CN=C(NS(=O)(=O)N1CCS(=O)(=O)CC1)N1CC(c2ccccc2)C(c2ccc(Cl)cc2)=N1 (stereo not given)
Activity [8]: Not Active
inhibition (INH) [9]: Not Active
inhibition (INH) [11]: Not Active
Retention_time [4]: 2.6 min

Cc1c(C(=O)NN2CCCCC2)nn(-c2ccc(Cl)cc2Cl)c1-c1ccc(Cl)cc1 [RIMONABANT]
Cmax [12]: 400 nM
inhibition at 5 min, 4 µM (MRP4 (ABCC4)): -58%
Activity [13]: 513%
pKi [14]: 5.40
inhibition (INH) [15]: Active
Retention_time [4]: 3.2 min
inhibition (INH) [16]: Active
